A selection: hits, their analogues and other compounds. The true share with any hit is near 1.8%.
M4 PAM = CHRM4 positive allosteric modulation | P08173 | 360,000 compounds, 0.4% hits | CHO-K1 hM4/Gqi5, Fluo-8 calcium fluorescence, ACh EC20; 0% = ACh EC20, 100% = maximal ACh | activation, % at 3 µM;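 active = activation above its plate's cutoff, the mean activation of sample wells plus 3 SD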
Target sequence (P08173 whole entry, looked up): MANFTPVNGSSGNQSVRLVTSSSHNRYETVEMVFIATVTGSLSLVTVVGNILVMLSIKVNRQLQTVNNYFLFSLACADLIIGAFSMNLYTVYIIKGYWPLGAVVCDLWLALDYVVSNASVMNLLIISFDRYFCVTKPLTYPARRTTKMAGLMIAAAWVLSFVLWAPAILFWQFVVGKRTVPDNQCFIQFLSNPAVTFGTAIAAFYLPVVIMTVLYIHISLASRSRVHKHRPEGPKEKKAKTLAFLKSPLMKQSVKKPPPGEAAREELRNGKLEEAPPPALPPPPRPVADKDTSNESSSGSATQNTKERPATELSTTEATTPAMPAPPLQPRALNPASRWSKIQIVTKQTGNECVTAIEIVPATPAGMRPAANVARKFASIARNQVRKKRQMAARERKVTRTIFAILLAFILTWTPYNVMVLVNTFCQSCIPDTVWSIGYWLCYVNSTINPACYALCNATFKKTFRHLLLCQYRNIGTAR
CHRM4 agonist = agonists of human muscarinic M4 receptor (CHRM4); CHO-K1 hM4/Gqi5, Fluo-8 calcium fluorescence; vehicle 0%, full acetylcholine response 100%; activation, % at 3 µM; 360,000 compounds, 0.14% hits;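 active = activation above the run mean over all test wells plus 3 SD, cut at about 32% in these data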;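 note: peak over basal fluorescence ratio per well then scaled between controls; 0% = DMSO wells and 100% = acetylcholine at EC100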
M5 ag = CHRM5 agonism in calcium assay; P08912; CHO-K1 hM5 cells, Fluo-8 calcium fluorescence; 0% DMSO wells, 100% maximal acetylcholine response; activation, % at 3 µM; 360,000 compounds, 0.19% hits;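 active = activation above the run's mean over test compounds plus 3 SD, cut at about 23% in these data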;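 note: signal is peak over basal fluorescence ratio across the kinetic read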
CHRM4 antagonist = antagonists of human muscarinic M4 receptor (CHRM4) | P08173 | inhibition, % at 3 µM | CHO-hM4 cells, ACh EC80, Fluo-8 calcium fluorescence | 360,000 compounds, 0.73% hits;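 active = inhibition above its plate's cutoff, the mean inhibition of sample wells plus 3 SD, cut at about 27% in these data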;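 note: 0% = acetylcholine EC80 with DMSO and 100% = DMSO without agonist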
CHRM5 antagonist = antagonists of human muscarinic M5 receptor (CHRM5) | P08912 | inhibition, % at 3 µM | AID 624040 | 360,000 compounds, 0.59% hits | CHO-hM5 cells, Fluo-8 calcium fluorescence, ACh EC80;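 active = inhibition above a per-plate cutoff, the mean of that plate's test compounds plus 3 SD, cut at about 27% in these data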;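 note: 0% = acetylcholine EC80 with DMSO and 100% = DMSO without agonist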
CHRM5 PAM = CHRM5 positive allosteric modulation | P08912 | CHO-K1 hM5, Fluo-8 calcium, ACh EC20 PAM; 0% = ACh EC20, 100% = ACh EC100 | activation, % at 3 µM | 360,000 compounds, 0.3% hits | AID 624038;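 active = activation above the run cutoff, the mean activation of all test compounds plus 3 SD, cut at about 18% in these data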
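Assay system – human M5 receptor in CHO-K1 cells · Read-out – % activation, ACh-normalized · Technique – Fluo-8 calcium fluorescence · Dosing – single-point, 3 µM nominal · Incubation – Fluo-8 loading 80 min at 37 °C plus 30 min room temperature · Repeats – singlicate, one well per test compound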
An asterisk follows results filed as active; + = active, no number; ! = not active in a repeat.

SMILES	M4 PAM	CHRM4 agonist	M5 ag	CHRM4 antagonist	CHRM5 antagonist	CHRM5 PAM
CC(=O)Nc1ccc(C=NNc2ccc(S(=O)(=O)Nc3ccccc3C(=O)O)cc2[N+](=O)[O-])cc1	4.2	0.2	1.6	-10.2	10.8	-8.2
Oc1ccccc1CN1CCC(C(O)(c2ccccc2)c2ccccc2)CC1	-7.7	1.2	-8.3	0.9	3.4	-2.1
O=C(c1cc(COc2ccc(F)cc2F)on1)N1CCSCC1	4.7	1.2	0.6	-9.3	9.5	-1.6
N#C/C(=C\c1ccc(N2CCOCC2)o1)C(=O)Nc1ccc(O)cc1	-4.9	9.5	24.3*	-2.7	12.7	-10.2
COc1ccc([C@H]2CN(c3ccc(OC)cc3)C(=O)[C@@H]2CC(=O)Nc2ccc(Br)cc2)cc1	-0.1	1.1	-0.3	-20.9	3.0	-6.0
O=C(NCc1ccccc1)c1ccc(F)c(F)c1	19.9*	3.6	1.2	1.7	-14.5	6.2
COc1cc(C(=O)NCC(c2ccco2)N2CCCC2)ccc1OCc1ccc(Cl)cc1Cl (stereo not given)	-16.6	4.9	-11.1	51.9*	-11.4	-42.7
CC(=C/c1ccccc1)/C=N/NC(=O)c1cccs1	-0.8	-0.9	-4.8	-3.3	3.3	-4.5
CC(=O)OCCNc1cc(N2CCN(C)CC2)c2noc3c2c1C(=O)c1ccccc1-3	3.3	-0.1	1.4	-9.5	6.7	-4.9
Nc1nnnn1/N=C/c1cc(Br)ccc1O	-0.3	0.1	3.0	3.6	-9.7	7.8
Cc1nc2nc(SCC(=O)NCCCN3CCCCCC3)nn2c(C)c1Cc1ccccc1Cl	-11.5	1.7	-10.3	51.1*	-1.0	-12.8
O=C(NC1CCCCC1)OC1CC2CC1[C@H]1CCCCN1C2=O (stereo not given in full)	12.1	0.8	-1.4	-7.1	-9.9	3.9
COc1cccc(C(C(=O)NC2CCCC2)N(C(=O)c2ccco2)C2CC2)c1OC (stereo not given)	0.9	0.6	-3.0	8.3	-0.1	-3.0
COC(=O)CSc1ncnc2c1sc1nc(N3CCOCC3)c3c(c12)CCCC3	4.3	1.1	-2.6	4.7	-1.6	-1.6
COc1ccc(NC2=CC(=O)CC(c3ccc(C)cc3)C2)c(OC)c1 (stereo not given)	23.4*	1.2	-1.4	-1.9	4.6	5.0
CC(CNc1nc2ccccc2n2cnnc12)c1ccccc1 (stereo not given)	-1.2	2.5	1.0	-5.9	2.0	-2.2
CC1CCCCN1C/C=C/c1ccccc1[N+](=O)[O-] (stereo not given)	-27.0	1.5	-12.3	33.9*	11.3	-21.5
O=C(c1cc(Br)ccc1Cl)N1CCN(c2ccccn2)CC1	-3.5	2.6	7.3	1.4	-1.5	-5.1
O=C(COC(=O)C1CCC(=O)N1)Nc1ccc(Oc2ccccc2)cc1 (stereo not given)	-1.2	0.9	-1.3	3.3	6.0	-3.7
Fc1cc(Cl)ccc1Nc1nc(NCc2ccccc2)nc2ccsc12	-6.5	0.5	0.8	6.2	-1.4	-3.3
CCCCC(CC(O)COCC(C)C)C(=O)NN (stereo not given)	7.8	0.4	-2.8	0.3	-4.0	6.8
COc1ccc(OC)c(/C=C/C(=O)c2ccc3c(c2)OCCO3)c1	2.9	0.4	-7.8	11.8	12.7	-9.5
COc1cccc(-c2sc3ccccc3c2-c2ccc(OCCN(C)C)cc2)c1	1.6	9.4	-7.2	47.4*	22.3	-14.6
O=C(Nc1ccc2c(c1)OCCO2)C(C1CC1)n1c(=O)c(-c2cc3ccccc3[nH]2)nc2ccccc21 (stereo not given)	1.9	7.0	3.9	-13.8	-8.1	15.7
O=C(O)CSc1nnc(CSc2nc3ccccc3s2)n1-c1ccccc1	12.2	0.8	-3.7	-17.9	-3.6	20.2*
SMILES	M4 PAM	CHRM4 agonist	M5 ag	CHRM4 antagonist	CHRM5 antagonist	CHRM5 PAM
Cc1ccc(CN2CC(C(=O)N(Cc3nnc(-c4ccccc4Cl)o3)C3CC3)CC2=O)cc1 (stereo not given)	-2.5	3.7	-2.7	-4.7	7.1	-3.3
Cc1cccc(C)c1NC(=O)c1ccc([N+](=O)[O-])s1	24.5*	2.3	-5.4	-16.5	2.7	10.8
COC(=O)c1cccc(NC(=O)Nc2ccc(Cl)c(Cl)c2)c1	-8.3	26.7	12.3	11.9	32.2*	-26.4
CCN1CCN(CC(=O)Nc2ccc3c(c2)OCO3)C(=O)C1=O	5.7	1.7	-1.4	-36.3	-1.1	-2.0
c1ccc(OCCOCCN2CCN(C(c3ccccc3)c3ccccc3)CC2)cc1	-43.6	1.3	-7.7	86.4*	51.9*	-22.3
CCCCCC[N+](C)(C)CC/C=C1/c2ccccc2Sc2ccc(Cl)cc21	-59.0	-0.6	-18.2	98.9*	98.6*	-32.8
C[N+]1(CCC(=O)c2ccccc2)CCCCC1	-1.6	0.5	-3.7	4.2	-8.1	7.2
COc1cccc(C(c2nnnn2C2CCCCC2)N2CCN(C/C=C/c3ccccc3)CC2)c1OC (stereo not given)	-16.1	-0.4	-7.7	28.5*	40.6*	-22.6
CCN(CC)c1ccc2cc(C(=O)c3cccs3)c(=O)oc2c1	-19.1	64.8*	51.9*	33.3*	38.8*	-24.4
CCOC(=O)C(C)c1nn(C)c(=O)c2ccccc12 (stereo not given)	-5.6	5.1	-10.4	3.5	6.8	-18.5
CCS(=O)(=O)Nc1cccc(-c2cn3c(n2)SCC3)c1	1.2	0.8	-2.3	-0.9	-4.5	0.9
Fc1ccccc1CNc1ncnc2sccc12	-6.4	10.6	3.9	16.3	7.0	-5.6
O=[N+]([O-])c1ccc2c(c1)C(O)n1nc(-c3ccc(Cl)cc3Cl)nc1S2 (stereo not given)	7.4	0.6	-2.8	-18.2	0.5	25.1*
CCC(NC(=S)NC1CCCCC1)c1ccc(C(C)C)cc1 (stereo not given)	-16.3	9.8	-2.2	18.0	-9.5	-8.2
Cc1cc(-c2cn3ccccc3n2)c(C)n1-c1ccccc1	-22.1	-0.2	-5.8	41.0*	-0.6	-14.8
CC(=O)c1sc2nc(-c3ccccc3)cc(C)c2c1N	42.4*	21.3	-3.5	12.9	3.8	0.7
CNc1sc(C(=O)c2ccc(F)cc2)c(N)c1-c1nc2ccccc2s1	14.9	3.4	-0.3	32.3*	19.4	-5.3

Bioassay records (PubChem BioAssay)
